Experimental data from ChEMBL document CHEMBL1157010, “Synthesis and in vivo evaluation of 3,4-disubstituted gababutins” (Bioorg Med Chem Lett, 2010).
Active and inactive are the calls of the source. No cut-off for these calls is given here.

Assays:
[1] = Displacement of [3H]gabapentin from Voltage-dependent calcium channel subunit alpha-2/delta in pig cerebral cortex by scintillation counting; assay type: tissue-based, Sus scrofa
[2] = Clearance in rat; assay type: ADME, organism-based; settings: in vivo
[3] = Bioavailability in rat; assay type: ADME, organism-based; settings: in vivo
[4] = Elimination half life in rat; assay type: ADME, organism-based; settings: in vivo, read-out: beta t1/2 (converted)
[5] = Lipophilicity, log D at pH 7.4; assay type: physicochemical; settings: buffer
[6] = Tmax in rat; assay type: ADME, organism-based; settings: in vivo
[7] = tested on: Rattus norvegicus; assay: Anxiolytic activity in po dosed rat water lick conflict model of anxiety assessed as increase in number of shocks received; assay type: functional
Method in brief: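 Rat drinking-conflict model with oral dosing across a range of doses. The read-out was the mean number of shock episodes received per rat over 10 min, where a greater number of shocks indicates reduced anxiety. The minimum effective dose was determined, with significance tested against vehicle (P <0.05).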

[8] = tested on: Rattus norvegicus; assay: Sedative activity in rat at > 100 mg/kg, po; assay type: organism-based; parameters: dose 100 mg/kg, route oral; settings: in vivo
[9] = tested on: Rattus norvegicus; assay: Sedative activity in rat water lick conflict model of anxiety at 100 mg/kg, po; assay type: organism-based; parameters: dose 100 mg/kg, route oral; settings: in vivo
[10] = tested on: Rattus norvegicus; assay: Antiinflammatory activity against carrageenan-induced thermal hyperalgesia in rat assessed as paw withdrawal from heat at 30 mg/kg, po after 2 hrs; assay type: functional, organism-based; parameters: dose 30 mg/kg
Method in brief: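 Rats received intraplantar carrageenan in the paw, and inflammation and hyperalgesia developed within 2 h. At that point the compound was given orally. Reversal of thermal hyperalgesia was read as time to paw withdrawal. Significance was tested against vehicle (P <0.05, P <0.01).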

## CC[C@@H]1C[C@](CN)(CC(=O)O)C[C@@H]1CC
[1]
  IC50: 4200 nM

## C[C@@H]1CC(CN)(CC(=O)O)C[C@H]1C
[1]
  IC50: 882 nM

## C[C@@H]1C[C@](CN)(CC(=O)O)C[C@@H]1C
[1]
  IC50: 153 nM

## C[C@@H]1C[C@@](CN)(CC(=O)O)C[C@@H]1C
[1]
  IC50: 107 nM

## C[C@@H]1CC[C@@](CN)(CC(=O)O)C1
[1]
  IC50: 71 nM

## C[C@@H]1CC[C@](CN)(CC(=O)O)C1
[1]
  IC50: 30 nM

## CCC[C@H]1CC(CN)(CC(=O)O)C[C@@H]1C (mixture of isomers)
[1]
  IC50: 21 nM

## CC[C@H]1CC(CN)(CC(=O)O)C[C@@H]1CC (racemic)
[1]
  IC50: 1100 nM

## C[C@H]1CC(CN)(CC(=O)O)C[C@@H]1C (relative stereo) [ATAGABALIN]
[2]
  clearance: 4 mL/min/kg
[3]
  bioavailability: 87%
[4]
  half-life: 2.4 h
[1]
  IC50: 22 nM
[5]
  logD: -1
[6]
  Tmax: 1.2 h
[7]
  Activity: Dose-dependent effect
[7]; read-out: MED
  minimal effective dose: 10 mg/kg
[8]
  Activity: Toxic
[9]
  Activity: Toxic
[10]
  Activity: Active
